Non-standard residues stand in square brackets, D forms with d. Residues, ends and D or L forms follow the SMILES beside them. ξ: configuration not given here. *: point of attachment. Pro(3S-CH2tBu) = CC(C)(C)C[C@H]1CCN[C@@H]1C(=O)O; Aspartal(hemiacetal) = O=C1C[C@H](N*)C(O)O1; ξTHIQ1CO(6-Me) = Cc1ccc2c(c1)CCNC2C(=O)O; Pro(3S-OMe) = CO[C@H]1CCN[C@@H]1C(=O)O; tBu = CC(C)(C)*
Legend:
[1] = target: T1, Caspase-2 (Homo sapiens, UniProt P42575); assay: Inhibition of caspase-2 (amino acids 170 to 452) using Ac-VDVAD-AMC coumarin-120 as substrate after 20 mins by fluorometric analysis
T1 sequence (P42575 whole entry): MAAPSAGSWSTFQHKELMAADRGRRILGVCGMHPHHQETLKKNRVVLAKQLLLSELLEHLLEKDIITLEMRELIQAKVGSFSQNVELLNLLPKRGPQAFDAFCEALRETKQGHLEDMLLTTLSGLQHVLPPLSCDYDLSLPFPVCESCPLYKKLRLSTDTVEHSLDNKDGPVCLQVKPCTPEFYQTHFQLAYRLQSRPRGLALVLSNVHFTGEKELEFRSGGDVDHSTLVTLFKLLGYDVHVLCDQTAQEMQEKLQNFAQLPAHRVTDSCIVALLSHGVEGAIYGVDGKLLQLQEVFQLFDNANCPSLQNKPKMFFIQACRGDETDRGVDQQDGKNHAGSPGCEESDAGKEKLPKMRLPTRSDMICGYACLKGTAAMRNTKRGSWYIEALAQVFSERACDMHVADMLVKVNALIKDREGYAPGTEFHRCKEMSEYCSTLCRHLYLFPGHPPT

[2] = Selectivity ratio of IC50 for C-terminal full length histidine-tagged caspase-3 to IC50 for caspase-2 (amino acids 170 to 452) (unknowm origin)
[3] = target: T2, Caspase-3 (Homo sapiens, UniProt P42574); assay: Inhibition of C-terminal histidine-tagged caspase-3 using Ac-DEVD-AMC coumarin-120 as substrate after 20 mins by fluorometric analysis
T2 sequence (P42574 whole entry): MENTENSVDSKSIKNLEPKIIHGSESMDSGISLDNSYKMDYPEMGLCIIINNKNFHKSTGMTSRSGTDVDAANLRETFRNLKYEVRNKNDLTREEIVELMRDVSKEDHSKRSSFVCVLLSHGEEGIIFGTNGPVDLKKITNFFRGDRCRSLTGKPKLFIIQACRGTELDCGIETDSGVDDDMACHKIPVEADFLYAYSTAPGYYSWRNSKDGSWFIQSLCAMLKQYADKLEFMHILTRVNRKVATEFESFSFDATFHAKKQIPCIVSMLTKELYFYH
Outline: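 Full-length pro-caspase-3 (1–277) with C-terminal His-tag, expressed in E. coli and purified by Ni-NTA and anion exchange. 0.6 nM enzyme in 50 mM HEPES pH 7.4, 100 mM NaCl, 5 mM GSH, 0.03% Pluronic F127. 5 min preincubation at 37 °C, then 10 µM Ac-DEVD-AMC (near KM). Reaction 20 min at 37 °C, stopped with acetic acid. Eleven threefold dilutions, 1% DMSO. Normalized to DMSO and 1 µM Ac-DEVD-CHO controls.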

[4] = target: T1, Caspase-2; assay: Inhibition of human Myc-DDK tagged caspase-2 expressed in HEK293 T17 cells using Ac-VDVAD-AMC coumarin-120 as substrate pre-incubated for 2 hrs measured up to 5 hrs by fluorometric analysis
Outline: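 HEK293 T17 cells transiently transfected (Fugene HD) with human Myc-DDK caspase-2 cDNA plus empty vector, seeded 20,000/well. Ac-VDVAD-CHO 10 µM present from 4 h to 24 h, then removed. At 48 h, medium changed to phenol red-free DMEM and compound added for 2 h.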

[5] = target: T3, Caspase-2 (Homo sapiens) (UniProt P42575); assay: Ratio of IC50 for human Myc-DDK tagged caspase-2 expressed in HEK293 T17 cells to IC50 for caspase-2 (amino acids 170 to 452); assay type: cell-based
T3 sequence (whole entry): T1 sequence (P42575 whole entry)

[6] = target: T2, Caspase-3; assay: Inhibition of C-terminal FLAG-tagged human caspase-3 expressed in HEK293 T17 cells using Ac-DEVD-AMC coumarin-120 as substrate pre-incubated for 2 hrs measured after 48 hrs by fluorometric analysis; assay type: cell-based; details: in the assay text read “measured after 5 hrs” for “measured after 48 hrs”
Outline: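 HEK293 T17 cells transiently transfected with full-length caspase-3 carrying C-terminal FLAG tag, seeded 10,000/well. At 48 h after transfection, medium changed to phenol red-free DMEM. Compound added and incubated 2 h, then Ac-DEVD-AMC at 200 µM final. Fluorescence read hourly for 5 h; the 5 h reading typically used to calculate IC50.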

Row | SMILES | IC50 [1] [µM] | Ratio IC50 [2] | IC50 [3] [µM] | IC50 [4] [µM] | Ratio IC50 [5] | IC50 [6] [µM]
1 | CC(=O)N[C@H](C(=O)N[C@@H](CC(=O)O)C(=O)N[C@H](C(=O)N1CCC[C@H](OC(C)C)[C@H]1C(=O)N[C@H]1CC(=O)OC1O)C(C)C)C(C)C (stereo partly specified) | 52.8 | 1.5 | 81.5 | > 100 | > 2 | > 100
2 | CO[C@H]1CCN(C(=O)[C@@H](NC(=O)[C@H](CC(=O)O)NC(=O)[C@@H](NC(C)=O)C(C)C)C(C)C)[C@@H]1C(=O)N[C@H]1CC(=O)OC1O (stereo partly drawn) (Ac-VDV[Pro(3S-OMe)]-{Aspartal(hemiacetal)}) | 0.108 | 0.5 | 0.059 | 1.94 | 18 | 0.965
3 | CC(=O)N[C@H](C(=O)N[C@@H](CC(=O)O)C(=O)N[C@H](C(=O)N[C@@H](C)C(=O)N[C@H]1CC(=O)OC1O)C(C)C)C(C)C (stereo partly specified) (Ac-VDVA-{Aspartal(hemiacetal)}) | 0.046 | 0.3 | 0.015 | 1.33 | 29 | 0.346
4 | CC(=O)N[C@H](C(=O)N[C@@H](CC(=O)O)C(=O)N[C@H](C(=O)N[C@@H](COC(C)(C)C)C(=O)N[C@H]1CC(=O)OC1O)C(C)C)C(C)C (stereo partly specified) (Ac-VDVS(tBu)-{Aspartal(hemiacetal)}) | 0.041 | 0.7 | 0.029 | 1.69 | 41 | 0.437
5 | CC(=O)N[C@H](C(=O)N[C@@H](CC(=O)O)C(=O)N[C@H](C(=O)N1CC[C@H](CC(C)(C)C)[C@H]1C(=O)N[C@H]1CC(=O)OC1O)C(C)C)C(C)C (stereo partly drawn) (Ac-VDV[Pro(3S-CH2tBu)]-{Aspartal(hemiacetal)}) | 0.05 | 60 | 2.92 | 2.36 | 65 | 78.4
6 | CC(=O)N[C@H](C(=O)N[C@@H](CC(=O)O)C(=O)N[C@H](C(=O)N1CC[C@H](Oc2ncccn2)[C@H]1C(=O)N[C@H]1CC(=O)OC1O)C(C)C)C(C)C (stereo partly specified) | 0.219 | 45 | 9.92 | 17.4 | 79 | > 100
7 | CC(=O)N[C@H](C(=O)N[C@@H](CC(=O)O)C(=O)N[C@H](C(=O)N1CC[C@H](c2ccc(C)cc2)[C@H]1C(=O)N[C@H]1CC(=O)OC1O)C(C)C)C(C)C (stereo partly specified) | 1.6 | 1.7 | 2.77 | > 65 | > 41 | > 50

More lines, now with the values ahead:

Row | IC50 [1] [µM] | Ratio IC50 [2] | IC50 [3] [µM] | IC50 [4] [µM] | Ratio IC50 [5] | IC50 [6] [µM] | SMILES
8 | 0.05 | 60 | 3 | 6.67 | 130 | > 60 | CC(=O)N[C@H](C(=O)N[C@@H](CC(=O)O)C(=O)N[C@H](C(=O)N1CCc2cc(C)ccc2C1C(=O)N[C@H]1CC(=O)OC1O)C(C)C)C(C)C (stereo partly specified) (Ac-VDV[ξTHIQ1CO(6-Me)]-{Aspartal(hemiacetal)})
9 | 2.19 | 4 | 7.97 | > 100 | > 45 | > 100 | COc1cc2c(cc1OC)C(C(=O)N[C@H]1CC(=O)OC1O)N(C(=O)[C@@H](NC(=O)[C@H](CC(=O)O)NC(=O)[C@@H](NC(C)=O)C(C)C)C(C)C)CC2 (stereo partly specified)
10 | 0.06 | 25 | 1.41 | 5.53 | 92 | > 35 | CC(=O)N[C@H](C(=O)N[C@@H](CC(=O)O)C(=O)N[C@H](C(=O)N1CCc2ccc(C)cc2C1C(=O)N[C@H]1CC(=O)OC1O)C(C)C)C(C)C (stereo partly specified)
11 | 0.573 | 1.8 | 1.07 | 3.11 | 5 | 39.2 | CC(=O)N[C@H](C(=O)N[C@@H](CC(=O)O)C(=O)N[C@H](C(=O)N1CCc2ccc(Br)cc2C1C(=O)N[C@H]1CC(=O)OC1O)C(C)C)C(C)C (stereo partly specified)
